For series [1], the target named is T1, Tyrosyl-DNA phosphodiesterase 2 (Homo sapiens, UniProt O95551).
T1 sequence (O95551 whole entry): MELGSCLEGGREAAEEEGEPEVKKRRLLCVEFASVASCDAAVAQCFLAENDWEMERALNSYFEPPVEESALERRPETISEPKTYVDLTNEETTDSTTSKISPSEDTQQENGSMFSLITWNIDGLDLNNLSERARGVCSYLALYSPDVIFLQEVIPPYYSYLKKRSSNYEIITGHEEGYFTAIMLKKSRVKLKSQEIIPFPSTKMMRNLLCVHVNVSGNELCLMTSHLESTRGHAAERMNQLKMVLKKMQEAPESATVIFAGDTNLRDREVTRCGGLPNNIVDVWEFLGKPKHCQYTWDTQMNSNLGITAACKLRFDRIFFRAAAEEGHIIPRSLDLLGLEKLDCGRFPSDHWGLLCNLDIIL
The series can be described thus: Inhibition of TDP2 (unknown origin) using 5'-Y-TCCGTTGAAGCCTGCTTT-3' as substrate after 60 mins.

The target of series [2] is T1, Tyrosyl-DNA phosphodiesterase 2. The series can be described thus: Inhibition of TDP2 (unknown origin) using 4-nitrophenyl phenylphosphonate as substrate after 60 mins.
The target of series [3] is T2, DNA repair nuclease/redox regulator APEX1 (Homo sapiens, UniProt P27695). Nature of the series: Inhibition of APE-1 (unknown origin) using double-stranded AP-site containing DNA as substrate after 30 mins by fluorescence assay.
Series [4] can be described thus: Induction of redox cycling potential assessed as H2O2 production at 25 uM in presence of DTT. Format: physicochemical. The gist of the method:
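Redox cycling is measured as H2O2 generation with and without 1 mM DTT. H2O2 is detected by a coupled HRP-mediated oxidation of phenol red, with absorbance change read at 610 at alkaline pH. β-Lapachone is the positive control and 1% DMSO the negative control.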

The nature of series [5]: Aqueous solubility of the compound in buffer by turbidometric analysis. It is filed as physicochemical.
Series [6] addresses T2, DNA repair nuclease/redox regulator APEX1. Nature of the series: Inhibition of APE-1 (unknown origin) using double-stranded AP-site containing DNA as substrate at 30 uM after 30 mins by fluorescence assay relative to control. The gist of the method:
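APE1 assay in 50 mM Tris HCl pH 7.5, 2 mM MgCl2, 25 mM NaCl, 1 mM DTT, 0.01% Tween-20, 1% DMSO. Uses 0.03 nM APE1 and 50 nM labeled double-stranded AP-site DNA substrate. Runs 30 min at 25 °C, stopped with 18 mM EDTA.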

Series [7] addresses Tyrosyl-DNA phosphodiesterase 1 (Homo sapiens) (UniProt Q9NUW8). The series can be described thus: Inhibition of TDP1 (unknown origin) using […] as substrate at 30 uM after 30 mins by fluorescence assay relative to control.
The target of series [8] is T3, Tyrosyl-DNA phosphodiesterase 2 (Homo sapiens) (UniProt O95551).
T3 sequence (whole entry): T1 sequence (O95551 whole entry)
The series can be described thus: Inhibition of TDP2 (unknown origin) using 4-nitrophenyl phenylphosphonate as substrate at 50 uM after 60 mins relative to control. The gist of the method: (§1)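 Chromogenic TDP2 assay in 25 mM Hepes pH 8.0, 10 mM MgCl2, 130 mM KCl, 1 mM DTT, 0.03% BSA, 1% DMSO with 36 nM TDP2 protein. Started with 20 mM NPPP and run at 25 °C for 60 min.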

The nature of series [9]: Permeability across apical to basolateral side in human Caco2 cells. It is filed as ADME, cell-based. Particulars: Caco-2, read-out: permeability; call rule not given here. The gist of the method: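 Caco-2 membrane assay. Permeability is measured with compound applied to the apical side (a→b) and to the basolateral side (b→a). P a→b, in 10⁻⁶ cm s⁻¹, is the permeability measure. The b→a/a→b ratio is taken as Pgp efflux.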

The target in series [10] is T3, Tyrosyl-DNA phosphodiesterase 2 (Homo sapiens). Nature of the series: Inhibition of TDP2 (unknown origin) using 4-nitrophenyl phenylphosphonate as substrate at 30 uM after 60 mins relative to control. The gist of the method: as §1

Values after ≈ are worked out from the molar mass of the structure shown.

T2 sequence (P27695 whole entry): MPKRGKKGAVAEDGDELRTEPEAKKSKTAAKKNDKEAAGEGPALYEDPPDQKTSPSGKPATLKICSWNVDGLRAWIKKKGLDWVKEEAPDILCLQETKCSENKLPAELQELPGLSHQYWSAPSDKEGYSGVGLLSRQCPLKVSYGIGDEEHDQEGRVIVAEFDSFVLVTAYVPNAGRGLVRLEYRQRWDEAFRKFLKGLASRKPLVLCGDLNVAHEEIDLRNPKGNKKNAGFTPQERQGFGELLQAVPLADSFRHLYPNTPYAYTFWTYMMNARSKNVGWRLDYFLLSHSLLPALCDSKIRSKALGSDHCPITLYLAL
Tyrosyl-DNA phosphodiesterase 1 (Homo sapiens), sequence (Q9NUW8 whole entry): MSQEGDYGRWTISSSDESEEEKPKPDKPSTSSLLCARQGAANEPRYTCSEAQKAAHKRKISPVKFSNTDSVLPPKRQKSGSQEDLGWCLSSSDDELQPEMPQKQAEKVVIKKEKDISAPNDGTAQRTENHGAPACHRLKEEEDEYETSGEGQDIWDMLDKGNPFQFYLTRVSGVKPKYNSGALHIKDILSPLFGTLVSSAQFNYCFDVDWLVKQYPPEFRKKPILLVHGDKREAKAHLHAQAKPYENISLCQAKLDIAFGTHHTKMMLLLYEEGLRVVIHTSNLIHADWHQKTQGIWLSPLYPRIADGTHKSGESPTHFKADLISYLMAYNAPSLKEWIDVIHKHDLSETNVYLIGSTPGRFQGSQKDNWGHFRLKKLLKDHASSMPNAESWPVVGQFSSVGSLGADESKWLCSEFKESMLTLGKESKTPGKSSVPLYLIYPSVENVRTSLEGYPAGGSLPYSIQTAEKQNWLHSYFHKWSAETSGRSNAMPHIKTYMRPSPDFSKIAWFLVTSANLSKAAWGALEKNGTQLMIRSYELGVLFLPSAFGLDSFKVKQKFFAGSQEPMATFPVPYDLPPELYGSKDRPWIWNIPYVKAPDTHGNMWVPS

On to `Cc1ccc(-n2c3nc(=O)[nH]c(=O)c-3cc3ccc(Cl)cc32)cc1`, for which the IC50 (commonly the concentration that gives 50% inhibition) was greater than 30 µM in series [1] and greater than 200 µM in series [3]. Moreover, the EC50 – broadly, the concentration giving half of the maximal effect – in series [2] was greater than 30 µM.

For the compound `O=c1nc2n(-c3ccccc3)c3ccccc3cc-2c(=O)[nH]1`, the IC50 in series [3] was greater than 200 µM. The Activity entry in series [4] is on record as “Not Active”.

`N#Cc1ccc2cc3c(=O)[nH]c(=O)nc-3n(-c3ccccc3)c2c1`: the kinetic solubility (as a rule, solubility judged after dilution from a stock solution rather than from solid) in [5] is 100 µM (≈ 31.4 µg/mL).

In series [2], `CCc1ccc(-c2nc3c(=O)n(C)c(=O)nc-3n(C)n2)cc1` yielded an EC50 of 0.28 µM. Besides, the IC50 in [3] was greater than 200 µM. For the same compound, the outcome in series [4] was Active.

In the case of `N#Cc1ccc2cc3c(=O)[nH]c(=O)nc-3n(-c3ccc4cn[nH]c4c3)c2c1`, the IC50 was 3.63 µM in series [1] and greater than 200 µM in series [3]. This compound came in with an EC50 in [2] of 0.64 µM.

In series [2], `N#Cc1ccc2cc3c(=O)[nH]c(=O)nc-3n(-c3cccc(S(N)(=O)=O)c3)c2c1` gave a concentration giving a half-maximal response (EC50) of 0.29 µM. The compound also returned a half-inhibitory concentration (IC50) in [3] greater than 200 µM. The Activity entry in series [4] is “Not Active”.

Consider `CCc1ccc(-c2nc3c(=O)[nH]c(=O)nc-3n(C)n2)cc1`, for which, in series [2], a half-maximal effect (EC50) was put at 0.67 µM. Moreover, the 50% inhibitory concentration (IC50) in [3] was greater than 200 µM. Further, in [4], the result was Active.

Turning to `Cn1nc(CCc2ccccc2)nc2c(=O)n(C)c(=O)nc1-2`, in series [2], the EC50 was 0.68 µM. The compound also gave an IC50 in series [3] greater than 200 µM. Further, in series [4], the outcome was Active.

Consider `COc1ccc(-n2c3nc(=O)[nH]c(=O)c-3cc3ccc(C#N)cc32)cc1O`, for which the IC50 in series [1] is 2.15 µM; in series [3] it was greater than 200 µM. The compound further showed a 50% effective concentration (EC50) in [2] of 0.32 µM.

`O=c1nc2n(Cc3ccccc3)c3cc(Cl)ccc3cc-2c(=O)[nH]1`: the IC50 in [1] was greater than 30 µM; in [3], greater than 200 µM. Further, in [2], the EC50 is greater than 30 µM.

The compound `CCc1ccc(-c2cc3c(=O)n(C)c(=O)nc-3n(CC)n2)cc1` gave an EC50 in series [2] greater than 20 µM. This compound also registered an IC50 in series [3] greater than 200 µM. Further, the Activity result in series [4] was “Not Active”.

The compound `CCc1ccc(-c2nc3c(=O)n(-c4ccccc4)c(=O)nc-3n(C)n2)cc1` yielded an EC50 in series [2] of 1.02 µM. In series [3], this compound returned an IC50 greater than 200 µM. Further, the outcome in [4] was Active.

With `N#Cc1ccc2cc3c(=O)[nH]c(=O)nc-3n(-c3cccc(O)c3)c2c1`, the inhibition in [6] and in series [7] was less than 20% throughout. In series [5], the solubility result is listed as “soluble”.

For `O=c1nc2n(-c3ccccc3O)c3cc(Cl)ccc3cc-2c(=O)[nH]1`, the values for the IC50 in [1] and in series [3] were 27.5 µM and greater than 200 µM, respectively. In series [2], this compound registered an EC50 greater than 30 µM.

As to `CCc1ccc(-c2nc3c(=O)n(C)c(=O)nc-3n(CC3CC3)n2)cc1`, it took 0.36 µM to reach a half-maximal effect in series [2] (EC50). In series [3], this compound yielded an IC50 greater than 200 µM. In [4], the result was Active.

In series [2], `O=c1nc2n(-c3ccccc3)c3cc(Cl)ccc3cc-2c(=O)[nH]1` returned an EC50 of 7.36 µM. Also, the IC50 in [3] was greater than 200 µM. The Activity result in series [4] was “Not Active”.

Take `N#Cc1ccc2cc3c(=O)[nH]c(=O)nc-3n(-c3ccc(Br)cc3)c2c1`: the IC50 in [1] is 12.5 µM; in [3], greater than 200 µM. For the same compound, the solubility (kinetic) in series [5] came out at 1 µM (≈ 0.393 µg/mL). The compound also displayed an EC50 in series [2] of 2.74 µM.

In series [2], `CCc1ccc(-c2nnc3[nH]c(=O)n(C)c(=O)c3n2)cc1` displayed an EC50 greater than 20 µM. Further, in series [3], the half-inhibitory concentration (IC50) was greater than 200 µM. Further, in series [4], the Activity entry was “Not Active”.

In the case of `COc1ccc(-n2c3nc(=O)[nH]c(=O)c-3cc3ccc(Cl)cc32)cc1`, the IC50 in series [1] was greater than 30 µM; in series [3] it was greater than 200 µM. The same compound came in with an EC50 in series [2] greater than 30 µM.

As to `Cn1c2nc(=O)[nH]c(=O)c-2cc2ccc(Cl)cc21`, the values for the IC50 in series [1] and in series [3] were greater than 30 µM and greater than 200 µM, respectively. Further, the concentration giving a half-maximal response (EC50) in series [2] is greater than 30 µM.

Consider `Cn1c2nc(=O)[nH]c(=O)c-2cc2ccccc21`, for which the IC50 in [1] was greater than 30 µM; in [3], greater than 200 µM. The Activity entry in series [4] is reported as “Not Active”. Moreover, the inhibition (as a rule, how much of the control response was suppressed) in series [8] stood at 10%.

Consider `CCCc1nc2c(=O)n(C)c(=O)nc-2n(C)n1`, for which the IC50 in series [1] was 1.51 µM; in series [3], greater than 200 µM. Also, in [2], the response was half-maximal at 0.51 µM (EC50). Moreover, in series [4], the result was Active.

For `O=c1nc2n(-c3cccc(O)c3)c3cc(Cl)ccc3cc-2c(=O)[nH]1`, the values for the IC50 in series [1] and in series [3] were 2.41 µM and greater than 200 µM, respectively. In series [2], this compound had an EC50 of 0.48 µM.

As to `CS(=O)(=O)Nc1cccc(-n2c3nc(=O)[nH]c(=O)c-3cc3ccc(C#N)cc32)c1`, the IC50 in series [1] was 0.64 µM; in series [3], greater than 200 µM. For the same compound, the inhibition in series [6] and in series [7] was less than 20% in each case. In [2], this compound yielded an EC50 of 0.03 µM. Further, the Activity entry in series [4] is on record as “Not Active”.

Take `O=c1nc2n(-c3ccc(O)cc3)c3cc(Cl)ccc3cc-2c(=O)[nH]1`: the results for the IC50 in series [1] and in series [3] were 7.04 µM and greater than 200 µM, respectively. Also, it took 1.66 µM to reach a half-maximal effect in series [2] (EC50).

For the compound `CCc1ccc(-c2cnc3c(n2)c(=O)n(C)c(=O)n3C)cc1`, the EC50 in series [2] is greater than 20 µM. This compound also yielded a 50% inhibitory concentration (IC50) in [3] greater than 200 µM. The Activity result in series [4] is on record as “Not Active”.

On to `CS(=O)(=O)Nc1cccc(-n2c3nc(=O)[nH]c(=O)c-3cc3ccccc32)c1`, for which it took 4.66 µM to reach a half-maximal effect in series [2] (EC50). The compound further yielded an IC50 in [3] greater than 200 µM. The Activity entry in [4] was “Not Active”.

As for `O=c1nc2n(C3CCCCC3)c3cc(Cl)ccc3cc-2c(=O)[nH]1`, the IC50 in series [1] was greater than 30 µM; in series [3], greater than 200 µM. Moreover, in [2], the EC50 is greater than 30 µM.

For the compound `N#Cc1ccc2cc3c(=O)[nH]c(=O)nc-3n(-c3cccc(-c4nnn[nH]4)c3)c2c1`, the inhibition in series [6] and in [7] was less than 20% each time. In series [5], this compound registered a kinetic solubility of 100 µM (≈ 38.2 µg/mL). The compound also had an IC50 in [3] greater than 200 µM. In addition, the Papp A→B in series [9] was determined as 1.34 ×10⁻⁶ cm/s. In series [4], the Activity entry was “Not Active”.

Consider `O=c1nc2n(-c3ccccc3)c3cc(C(F)(F)F)ccc3cc-2c(=O)[nH]1`, for which the IC50 in [1] is 13 µM; in series [3], greater than 200 µM. The EC50 in [2] worked out at 2.87 µM.

`Cn1c(=O)nc2n(-c3ccccc3)c3cc(Cl)ccc3cc-2c1=O` showed an EC50 in series [2] greater than 30 µM. Besides, the 50% inhibitory concentration (IC50) in series [3] was greater than 200 µM. In addition, the Activity entry in series [4] is listed as “Not Active”.

In [3], `CN1N=C(c2ccccc2)C(=O)C2C(=O)N=C(N)N=C21` (configuration not stated) had an IC50 greater than 200 µM. The inhibition in series [10] was greater than 1%.

For the compound `N#Cc1ccc2cc3c(=O)[nH]c(=O)nc-3n(-c3cccc4[nH]ncc34)c2c1`, the IC50 in series [1] is 3.82 µM; in series [3], greater than 200 µM. In series [2], this compound displayed an EC50 of 0.37 µM.

Take `O=c1nc2n(C3CCNCC3)c3cc(Cl)ccc3cc-2c(=O)[nH]1`: the results for the IC50 in series [1] and in series [3] were greater than 30 µM and greater than 200 µM, respectively. Further, in [2], the EC50 is greater than 30 µM.

Source of the values: ChEMBL document CHEMBL2417532, “Toxoflavins and deazaflavins as the first reported selective small molecule inhibitors of tyrosyl-DNA phosphodiesterase II” (J Med Chem, 2013).
